Data on 4 compounds can be found in ChEMBL document CHEMBL5696442, “Discovery of type II inhibitors of TGFβ-activated kinase 1 (TAK1) and mitogen-activated protein kinase kinase kinase kinase 2 (MAP4K2)” (J Med Chem, 2015).

Experiment [1] addresses Mitogen-activated protein kinase 10 (Homo sapiens, UniProt P53779). The experiment is described as follows: Inhibition of JNK3 Lys2 labeling site in human A-375 cells at 0.5 uM by KiNativ Profiling analysis relative to control. Format: cell-based.
For experiment [2], the target named is T1, Kinase suppressor of Ras 1 (Homo sapiens) (UniProt Q8IVT5).
T1 sequence (whole entry): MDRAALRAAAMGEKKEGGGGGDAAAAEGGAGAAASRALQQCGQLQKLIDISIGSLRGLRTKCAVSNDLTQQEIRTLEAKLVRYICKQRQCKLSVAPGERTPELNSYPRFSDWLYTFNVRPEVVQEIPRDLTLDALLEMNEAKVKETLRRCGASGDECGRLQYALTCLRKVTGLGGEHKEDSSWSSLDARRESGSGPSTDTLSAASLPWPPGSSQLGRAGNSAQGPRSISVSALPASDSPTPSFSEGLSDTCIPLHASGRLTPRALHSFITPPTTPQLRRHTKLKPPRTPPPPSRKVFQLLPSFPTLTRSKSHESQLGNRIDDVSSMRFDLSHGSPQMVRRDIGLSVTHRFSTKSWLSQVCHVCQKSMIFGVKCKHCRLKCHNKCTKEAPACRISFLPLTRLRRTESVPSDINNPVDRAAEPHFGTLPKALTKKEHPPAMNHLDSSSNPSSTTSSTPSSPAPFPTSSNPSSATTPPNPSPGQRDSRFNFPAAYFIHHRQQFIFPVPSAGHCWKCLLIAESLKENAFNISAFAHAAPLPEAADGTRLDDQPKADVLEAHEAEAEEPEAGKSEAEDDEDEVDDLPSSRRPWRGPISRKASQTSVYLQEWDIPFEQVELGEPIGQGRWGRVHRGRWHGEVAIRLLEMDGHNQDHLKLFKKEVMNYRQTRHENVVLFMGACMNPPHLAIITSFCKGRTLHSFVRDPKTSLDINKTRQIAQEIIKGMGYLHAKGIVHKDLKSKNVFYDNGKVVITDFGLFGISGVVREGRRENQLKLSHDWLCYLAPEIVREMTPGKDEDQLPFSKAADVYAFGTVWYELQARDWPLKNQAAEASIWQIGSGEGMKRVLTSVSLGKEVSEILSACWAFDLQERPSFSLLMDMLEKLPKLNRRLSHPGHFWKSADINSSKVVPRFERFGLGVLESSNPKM
Kind of experiment: Inhibition of KSR1 ACT labeling site harbouring SKNVFYDNGK in human A-375 cells at 0.05 uM by KiNativ Profiling analysis relative to control. Format: cell-based.

The target of experiment [3] is T2, Aurora kinase A (Homo sapiens) (UniProt O14965).
T2 sequence (whole entry): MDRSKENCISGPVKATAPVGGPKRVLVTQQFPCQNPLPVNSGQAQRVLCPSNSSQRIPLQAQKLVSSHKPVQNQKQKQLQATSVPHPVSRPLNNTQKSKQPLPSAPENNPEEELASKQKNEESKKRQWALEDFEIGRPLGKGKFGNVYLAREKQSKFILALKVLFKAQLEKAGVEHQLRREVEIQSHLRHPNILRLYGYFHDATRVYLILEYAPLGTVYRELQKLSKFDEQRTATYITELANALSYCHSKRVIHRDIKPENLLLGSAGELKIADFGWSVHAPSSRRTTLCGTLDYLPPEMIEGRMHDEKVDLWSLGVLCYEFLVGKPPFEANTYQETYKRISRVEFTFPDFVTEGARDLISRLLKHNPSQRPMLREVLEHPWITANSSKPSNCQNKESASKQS
Kind of experiment: Inhibition of AurA Lys2 labeling site in human A-375 cells at 0.5 uM by KiNativ Profiling analysis relative to control. The class given is cell-based. A digest of the protocol:
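Intact A375 melanoma cells were treated with compound at 5 or 0.5 μM, then lysed. Lysate kinases were labeled with a lysine-reactive ATP or ADP-biotin probe (KiNativ). Inhibition is read as protection of each kinase labeling site from probe labeling.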

Experiment [4] has as its target T3, Serine/threonine-protein kinase 3 (Homo sapiens) (UniProt Q13188).
T3 sequence (whole entry): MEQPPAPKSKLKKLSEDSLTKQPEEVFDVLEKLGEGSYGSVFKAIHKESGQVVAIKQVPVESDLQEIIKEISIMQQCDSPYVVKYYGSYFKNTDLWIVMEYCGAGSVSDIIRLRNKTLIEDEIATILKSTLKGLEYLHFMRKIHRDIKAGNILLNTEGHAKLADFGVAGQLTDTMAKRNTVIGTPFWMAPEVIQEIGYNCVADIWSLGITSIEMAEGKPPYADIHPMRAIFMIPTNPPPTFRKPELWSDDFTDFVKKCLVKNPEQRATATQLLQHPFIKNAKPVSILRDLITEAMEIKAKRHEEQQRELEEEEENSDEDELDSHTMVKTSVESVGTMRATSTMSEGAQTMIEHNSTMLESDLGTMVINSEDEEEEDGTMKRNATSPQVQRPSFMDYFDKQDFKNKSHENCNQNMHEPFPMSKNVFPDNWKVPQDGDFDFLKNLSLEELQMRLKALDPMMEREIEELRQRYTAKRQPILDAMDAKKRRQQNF
The experiment is described as follows: Inhibition of MST2 Lys2 labeling site harbouring DIKAGNILLNTEGHAK in human A-375 cells at 0.05 uM by KiNativ Profiling analysis relative to control. Format: cell-based.

For experiment [5], the target named is Serine/threonine-protein kinase tousled-like 2 (Homo sapiens) (UniProt Q86UE8). The experiment is described as follows: Inhibition of TLK2 Lys1 labeling site in human A-375 cells at 5 uM by KiNativ Profiling analysis relative to control. Format: cell-based.
For experiment [6], the target named is Serine/threonine-protein kinase mTOR (Homo sapiens) (UniProt P42345). Kind of experiment: Inhibition of FRAP ATP labeling site in human A-375 cells at 5 uM by KiNativ Profiling analysis relative to control. The class given is cell-based.
In experiment [7] the target is Mitogen-activated protein kinase 14 (Homo sapiens, UniProt Q16539). The experiment is described as follows: Inhibition of p38 alpha in human Huh-7 cell lysate at 1 uM by KiNativ Profiling analysis relative to control. Format: subcellular.
Sequence of Mitogen-activated protein kinase 14 (Q16539 whole entry): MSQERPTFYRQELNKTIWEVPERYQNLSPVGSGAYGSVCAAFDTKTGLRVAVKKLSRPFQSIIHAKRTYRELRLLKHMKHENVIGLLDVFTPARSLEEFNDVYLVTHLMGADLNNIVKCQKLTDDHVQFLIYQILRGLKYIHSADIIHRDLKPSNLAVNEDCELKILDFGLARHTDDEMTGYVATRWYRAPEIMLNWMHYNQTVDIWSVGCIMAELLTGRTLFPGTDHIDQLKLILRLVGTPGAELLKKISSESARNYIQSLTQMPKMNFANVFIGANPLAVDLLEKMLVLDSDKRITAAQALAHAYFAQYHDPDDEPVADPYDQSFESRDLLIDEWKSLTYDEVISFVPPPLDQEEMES

Sequence of Mitogen-activated protein kinase 10 (P53779 whole entry): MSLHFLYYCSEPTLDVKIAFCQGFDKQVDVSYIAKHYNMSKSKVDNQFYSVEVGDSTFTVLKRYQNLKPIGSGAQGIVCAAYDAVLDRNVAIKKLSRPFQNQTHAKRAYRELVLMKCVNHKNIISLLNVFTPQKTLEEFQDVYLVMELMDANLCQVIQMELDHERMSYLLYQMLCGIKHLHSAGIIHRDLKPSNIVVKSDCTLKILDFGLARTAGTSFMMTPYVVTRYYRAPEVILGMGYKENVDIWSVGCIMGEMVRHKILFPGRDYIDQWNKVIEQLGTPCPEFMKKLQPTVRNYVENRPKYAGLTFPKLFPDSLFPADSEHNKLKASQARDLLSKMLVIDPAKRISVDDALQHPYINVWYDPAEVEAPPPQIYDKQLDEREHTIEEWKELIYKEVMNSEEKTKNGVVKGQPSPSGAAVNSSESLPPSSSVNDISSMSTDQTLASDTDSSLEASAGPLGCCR
Sequence of Serine/threonine-protein kinase tousled-like 2 (Homo sapiens) (Q86UE8 whole entry, looked up): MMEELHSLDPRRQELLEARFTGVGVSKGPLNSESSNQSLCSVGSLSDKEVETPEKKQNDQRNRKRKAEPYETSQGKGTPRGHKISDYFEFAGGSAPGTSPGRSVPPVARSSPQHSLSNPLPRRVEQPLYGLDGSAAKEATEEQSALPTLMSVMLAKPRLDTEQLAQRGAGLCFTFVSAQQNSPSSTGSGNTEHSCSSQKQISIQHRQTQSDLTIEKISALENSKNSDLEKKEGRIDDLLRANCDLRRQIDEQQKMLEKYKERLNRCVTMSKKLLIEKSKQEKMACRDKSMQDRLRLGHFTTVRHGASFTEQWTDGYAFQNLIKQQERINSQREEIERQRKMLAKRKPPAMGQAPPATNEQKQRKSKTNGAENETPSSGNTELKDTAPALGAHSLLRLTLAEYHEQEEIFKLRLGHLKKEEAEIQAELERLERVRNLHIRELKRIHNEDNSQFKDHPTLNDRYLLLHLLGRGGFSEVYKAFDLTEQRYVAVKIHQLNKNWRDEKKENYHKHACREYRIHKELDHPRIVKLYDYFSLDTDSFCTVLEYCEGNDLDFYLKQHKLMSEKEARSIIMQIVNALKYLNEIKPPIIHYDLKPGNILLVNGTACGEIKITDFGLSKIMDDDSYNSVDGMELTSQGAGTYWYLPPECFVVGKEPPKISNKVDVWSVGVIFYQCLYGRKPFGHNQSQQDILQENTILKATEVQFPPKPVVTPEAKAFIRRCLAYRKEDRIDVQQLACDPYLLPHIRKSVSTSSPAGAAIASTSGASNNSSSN

By inhibition is commonly meant the change of the read-out against control, counted positive when it falls. For the compound `CCN1CCN(Cc2ccc(NC(=O)c3ccc(C)c(/C=C/c4cnc5[nH]ccc5c4OC)c3)cc2C(F)(F)F)CC1`, the inhibition was 40.6% in experiment [1]; 8.6% in experiment [2]; 0.7% in experiment [3]; -7% in experiment [4]; 27.5% in experiment [5]; -9.4% in experiment [6].
For `CNc1cc(Oc2cc(C(=O)Nc3cc(-n4cnc(C)c4)cc(C(F)(F)F)c3)ccc2C)ncn1`, in experiment [7], the inhibition turned out to be 13.4%.
Take `CCN1CCN(Cc2ccc(NC(=O)c3ccc(C)c(Oc4ccnc5[nH]ccc45)c3)cc2C(F)(F)F)CC1`: the inhibition in experiment [1] was 73.7%; in experiment [2], 37%; in experiment [3], 12%; in experiment [4] it was 4.7%; in experiment [5], 17.7%; in experiment [6] it was -0.1%.
With `CNc1cc(Oc2cc(C(=O)Nc3cc(N4CCN(C)CC4)cc(C(F)(F)F)c3)ccc2C)ncn1`, the inhibition in experiment [7] was determined as 27.1%.
